Tested on in one data set: not listed separately
The data set is described as follows: (§1) Inhibition of Porphyromonas gingivalis ATCC 33277 MFA interaction with Streptococcus gordonii DL1(1) antigen 1/2 assessed as inhibition of 5(6)-carboxyfluorescein N-hydroxysuccinimide ester-labeled Porphyromonas gingivalis ATCC 33277 cell adhesion to hexidium iodide-labeled Streptococcus gordonii DL1(1) by measuring inhibition of biofilm formation preincubated with Porphyromonas gingivalis ATCC 33277 for 30 mins followed by addition to Streptococcus gordonii DL1(1) culture measured after 22 hrs by laser scanning confocal microscopy. The format is cell-based.
Settings: not given
The method, boiled down: (§2)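 Hexidium iodide-labelled S. gordonii (OD600 0.8 in PBS, pH 7.2) was bound to coverslips for 24 h, anaerobic, 37 °C. Carboxyfluorescein-labelled P. gingivalis (OD600 0.4) was preincubated 30 min at room temperature with compound (0–60 μM final, from 1000X DMSO stock), added, then incubated 22 h anaerobically. After fixation, confocal z-stacks (488/552 nm) were taken. IC50 is 50% reduction of the green/red fluorescence ratio; triplicates, three independent experiments.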
In the case of `COc1ccccc1-c1cn(-c2cccc(-c3nc(-c4ccc(Br)cc4)c(-c4ccc(Br)cc4)o3)c2)nn1`, the half-inhibitory concentration (IC50) is 15 µM.
Turning to `COc1ccc(-c2nc(-c3cccc(-n4cc(-c5ccc6cc(OC)ccc6c5)nn4)c3)oc2-c2ccc(OC)cc2)cc1`, the half-inhibitory concentration (IC50) was 13 µM.
For the compound `CCCCCc1ccc(-c2cn(Cc3nc(-c4ccccc4)c(-c4ccccc4)o3)nn2)cc1`, the 50% inhibitory concentration (IC50) worked out at 35.5 µM.
Consider `COc1ccc(-c2nc(-c3cccc(-n4cc(-c5ccc(F)cc5)nn4)c3)oc2-c2ccc(OC)cc2)cc1`, for which the half-inhibitory concentration (IC50) worked out at 53 µM.
The same measure, in the same setting: the same measure for `COc1ccccc1-c1cn(Cc2nc(-c3ccc(Br)cc3)c(-c3ccc(Br)cc3)o2)nn1`: 43 µM; for `Fc1ccc(-c2nc(-c3ccc(-n4cc(-c5ccccc5C(F)(F)F)nn4)cc3)oc2-c2ccc(F)cc2)cc1`: 12.8 µM; for `COc1ccc2cc(-c3cn(Cc4nc(-c5ccc(Cl)cc5)c(-c5ccc(Cl)cc5)o4)nn3)ccc2c1`: 5.3 µM.
`Fc1cccc(-c2cn(-c3cccc(-c4nc(-c5ccc(Br)cc5)c(-c5ccc(Br)cc5)o4)c3)nn2)c1`: the 50% inhibitory concentration (IC50) came to 5 µM.
On to `COc1ccccc1-c1cn(Cc2nc(-c3ccc(Cl)cc3)c(-c3ccc(Cl)cc3)o2)nn1`, for which the concentration for half-maximal inhibition (IC50) is 56.8 µM.
Take `COc1ccc(-c2nc(-c3cccc(-n4cc(-c5cccc(F)c5)nn4)c3)oc2-c2ccc(OC)cc2)cc1`: the IC50 turned out to be 5.9 µM.
In the case of `COc1ccc(-c2nc(-c3cccc(-n4cc(-c5ccccc5OC)nn4)c3)oc2-c2ccc(OC)cc2)cc1`, the IC50 was found to be 15.4 µM.
On to `FC(F)(F)c1ccccc1-c1cn(-c2cccc(-c3nc(-c4ccc(Br)cc4)c(-c4ccc(Br)cc4)o3)c2)nn1`, for which the IC50 turned out to be 15.2 µM.
`COc1ccc(-c2nc(-c3cccc(-n4cc(-c5cccnc5)nn4)c3)oc2-c2ccc(OC)cc2)cc1`: the IC50 was 57.7 µM.

The subject of the next data set is ATCC 33277. Described as §1. In kind it is cell-based.
Settings: not given
The essentials:
as §2
As to `COc1ccccc1-c1cn(-c2cccc(-c3nc(-c4ccc(Br)cc4)c(-c4ccc(Br)cc4)o3)c2)nn1`, the inhibition entry was “Dose-dependent effect”.

Tested on in the next data set: not listed separately
Kind of data set: Cytotoxicity against gingival epithelial cells (unknown origin). In kind it is toxicity, cell-based. To be noted: epithelial cell.
Turning to `COc1ccccc1-c1cn(-c2cccc(-c3nc(-c4ccc(Br)cc4)c(-c4ccc(Br)cc4)o3)c2)nn1`, the Activity entry is reported as “Toxic”.
Still for that read-out and setting: the same measure for `COc1ccc(-c2nc(-c3cccc(-n4cc(-c5ccc6cc(OC)ccc6c5)nn4)c3)oc2-c2ccc(OC)cc2)cc1`: “Toxic”.
Regarding `CCCCCc1ccc(-c2cn(Cc3nc(-c4ccccc4)c(-c4ccccc4)o3)nn2)cc1`, the Activity result is “Toxic”.
As to `COc1ccc(-c2nc(-c3cccc(-n4cc(-c5ccc(F)cc5)nn4)c3)oc2-c2ccc(OC)cc2)cc1`, the Activity entry is given as “Toxic”.
For the compound `COc1ccccc1-c1cn(Cc2nc(-c3ccc(Br)cc3)c(-c3ccc(Br)cc3)o2)nn1`, the Activity result was “Toxic”.
With `Fc1ccc(-c2nc(-c3ccc(-n4cc(-c5ccccc5C(F)(F)F)nn4)cc3)oc2-c2ccc(F)cc2)cc1`, the Activity result is “Toxic”.
In the case of `COc1ccc2cc(-c3cn(Cc4nc(-c5ccc(Cl)cc5)c(-c5ccc(Cl)cc5)o4)nn3)ccc2c1`, the Activity entry was “Toxic”.
Regarding `Fc1cccc(-c2cn(-c3cccc(-c4nc(-c5ccc(Br)cc5)c(-c5ccc(Br)cc5)o4)c3)nn2)c1`, the Activity entry is “Toxic”.
Same read-out and setting: the same measure for `COc1ccccc1-c1cn(Cc2nc(-c3ccc(Cl)cc3)c(-c3ccc(Cl)cc3)o2)nn1`: “Toxic”; for `COc1ccc(-c2nc(-c3cccc(-n4cc(-c5cccc(F)c5)nn4)c3)oc2-c2ccc(OC)cc2)cc1`: “Toxic”.
`COc1ccc(-c2nc(-c3cccc(-n4cc(-c5ccccc5OC)nn4)c3)oc2-c2ccc(OC)cc2)cc1`: the Activity entry was “Toxic”.
As to `FC(F)(F)c1ccccc1-c1cn(-c2cccc(-c3nc(-c4ccc(Br)cc4)c(-c4ccc(Br)cc4)o3)c2)nn1`, the Activity result is “Toxic”.
In the case of `COc1ccc(-c2nc(-c3cccc(-n4cc(-c5cccnc5)nn4)c3)oc2-c2ccc(OC)cc2)cc1`, the Activity result is “Toxic”.

For a further data set, the system named is Streptococcus gordonii. The data set is described as follows: Growth inhibition of Streptococcus gordonii at 5 uM measured after 24 hrs. Conditions: read-out: GI.
`Fc1cccc(-c2cn(-c3cccc(-c4nc(-c5ccc(Br)cc5)c(-c5ccc(Br)cc5)o4)c3)nn2)c1`: the inhibition at 5 µM is -5.7%.

In another data set the test system is Streptococcus gordonii. The data set is described as follows: Growth inhibition of Streptococcus gordonii at 60 uM measured after 24 hrs. Conditions: read-out: GI.
For the compound `CCCCCc1ccc(-c2cn(Cc3nc(-c4ccccc4)c(-c4ccccc4)o3)nn2)cc1`, the inhibition at 60 µM was 6.6%.
For the compound `COc1ccccc1-c1cn(Cc2nc(-c3ccc(Br)cc3)c(-c3ccc(Br)cc3)o2)nn1`, the inhibition at 60 µM is 11.1%.
Still for that read-out and setting: the same measure for `COc1ccc2cc(-c3cn(Cc4nc(-c5ccc(Cl)cc5)c(-c5ccc(Cl)cc5)o4)nn3)ccc2c1`: -3.8%; for `COc1ccccc1-c1cn(Cc2nc(-c3ccc(Cl)cc3)c(-c3ccc(Cl)cc3)o2)nn1`: 6.6%.

For another data set, the system named is Streptococcus gordonii. The data set is described as follows: Growth inhibition of Streptococcus gordonii at 40 uM measured after 24 hrs. To be noted: read-out: GI.
Turning to `COc1ccccc1-c1cn(-c2cccc(-c3nc(-c4ccc(Br)cc4)c(-c4ccc(Br)cc4)o3)c2)nn1`, the inhibition at 40 µM worked out at 10.5%.
For the compound `COc1ccc(-c2nc(-c3cccc(-n4cc(-c5ccc(F)cc5)nn4)c3)oc2-c2ccc(OC)cc2)cc1`, the inhibition at 40 µM is -22.1%.
As for `Fc1ccc(-c2nc(-c3ccc(-n4cc(-c5ccccc5C(F)(F)F)nn4)cc3)oc2-c2ccc(F)cc2)cc1`, the inhibition at 40 µM is -11%.
Turning to `COc1ccc(-c2nc(-c3cccc(-n4cc(-c5cccc(F)c5)nn4)c3)oc2-c2ccc(OC)cc2)cc1`, the inhibition at 40 µM is -9.1%.
For the compound `COc1ccc(-c2nc(-c3cccc(-n4cc(-c5ccccc5OC)nn4)c3)oc2-c2ccc(OC)cc2)cc1`, the inhibition at 40 µM came to 0.8%.
Regarding `FC(F)(F)c1ccccc1-c1cn(-c2cccc(-c3nc(-c4ccc(Br)cc4)c(-c4ccc(Br)cc4)o3)c2)nn1`, the inhibition at 40 µM worked out at 2%.

In a further data set the test system is Streptococcus gordonii. The data set is described as follows: Growth inhibition of Streptococcus gordonii at 20 uM measured after 24 hrs. To be noted: read-out: GI.
Regarding `COc1ccc(-c2nc(-c3cccc(-n4cc(-c5ccc6cc(OC)ccc6c5)nn4)c3)oc2-c2ccc(OC)cc2)cc1`, the inhibition at 20 µM was -1.3%.

The next data set has as its system Porphyromonas gingivalis. Kind of data set: Growth inhibition of Porphyromonas gingivalis at 5 uM measured after 24 hrs.
Settings: not given
Consider `Fc1cccc(-c2cn(-c3cccc(-c4nc(-c5ccc(Br)cc5)c(-c5ccc(Br)cc5)o4)c3)nn2)c1`, for which the “growth inhibition (GI)” value is reported as -4.3%.

Another data set concerns Porphyromonas gingivalis. Kind of data set: Growth inhibition of Porphyromonas gingivalis at 60 uM measured after 24 hrs.
Settings: not given
For the compound `CCCCCc1ccc(-c2cn(Cc3nc(-c4ccccc4)c(-c4ccccc4)o3)nn2)cc1`, the “growth inhibition (GI)” value is listed as -14.5%.
Turning to `COc1ccccc1-c1cn(Cc2nc(-c3ccc(Br)cc3)c(-c3ccc(Br)cc3)o2)nn1`, the “growth inhibition (GI)” value is reported as -12.4%.
Consider `COc1ccc2cc(-c3cn(Cc4nc(-c5ccc(Cl)cc5)c(-c5ccc(Cl)cc5)o4)nn3)ccc2c1`, for which the “growth inhibition (GI)” value came out at 0.3%.
With `COc1ccccc1-c1cn(Cc2nc(-c3ccc(Cl)cc3)c(-c3ccc(Cl)cc3)o2)nn1`, the “growth inhibition (GI)” value is on record as -19.6%.

The next data set relates to Porphyromonas gingivalis. Kind of data set: Growth inhibition of Porphyromonas gingivalis at 40 uM measured after 24 hrs.
Settings: not given
For `COc1ccccc1-c1cn(-c2cccc(-c3nc(-c4ccc(Br)cc4)c(-c4ccc(Br)cc4)o3)c2)nn1`, the “growth inhibition (GI)” value is 4.3%.
In the case of `COc1ccc(-c2nc(-c3cccc(-n4cc(-c5ccc(F)cc5)nn4)c3)oc2-c2ccc(OC)cc2)cc1`, the “growth inhibition (GI)” value is given as -14.6%.
As for `Fc1ccc(-c2nc(-c3ccc(-n4cc(-c5ccccc5C(F)(F)F)nn4)cc3)oc2-c2ccc(F)cc2)cc1`, the “growth inhibition (GI)” value was found to be 0.1%.
Turning to `COc1ccc(-c2nc(-c3cccc(-n4cc(-c5cccc(F)c5)nn4)c3)oc2-c2ccc(OC)cc2)cc1`, the “growth inhibition (GI)” value is -2.6%.
As for `COc1ccc(-c2nc(-c3cccc(-n4cc(-c5ccccc5OC)nn4)c3)oc2-c2ccc(OC)cc2)cc1`, the “growth inhibition (GI)” value was -6.2%.
For the compound `FC(F)(F)c1ccccc1-c1cn(-c2cccc(-c3nc(-c4ccc(Br)cc4)c(-c4ccc(Br)cc4)o3)c2)nn1`, the “growth inhibition (GI)” value was -0.6%.

Another data set deals with Porphyromonas gingivalis. The data set is described as follows: Growth inhibition of Porphyromonas gingivalis at 20 uM measured after 24 hrs.
Settings: not given
With `COc1ccc(-c2nc(-c3cccc(-n4cc(-c5ccc6cc(OC)ccc6c5)nn4)c3)oc2-c2ccc(OC)cc2)cc1`, the “growth inhibition (GI)” value was 3%.
